Test results from ChEMBL document CHEMBL4371006, “Discovery of N-[4-(Quinolin-4-yloxy)phenyl]benzenesulfonamides as Novel AXL Kinase Inhibitors” (J Med Chem, 2018).

Assays:
[1] = biological target: Serine/threonine-protein kinase ULK3 (Homo sapiens, UniProt Q6PHR2); assay: Binding affinity to ULK3 in SILAC-labeled human MDA-MB-231 cells lysate by mass spectrometry based kinAffinity assay; format: subcellular
How it was run: (§1)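 MDA-MB-231 lysate applied to KinAffinity matrix of immobilized broadband kinase inhibitors at graded densities to obtain BC50 per target. Competition then run with increasing free compound to give CC50; Kd derived by Cheng-Prusoff. Two competition experiments in parallel to check equilibrium, one with lysate pre-incubated with compound before adding matrix. Quantitation by mass spectrometry.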

[2] = biological target: 5'-AMP-activated protein kinase catalytic subunit alpha-1 (Homo sapiens, UniProt Q13131); assay: Binding affinity to PRKAA1 in SILAC-labeled human MDA-MB-231 cells lysate by mass spectrometry based kinAffinity assay; format: subcellular; how it was run: as §1
[3] = biological target: Proto-oncogene tyrosine-protein kinase Src (Homo sapiens, UniProt P12931); assay: Binding affinity to SRC in SILAC-labeled human MDA-MB-231 cells lysate by mass spectrometry based kinAffinity assay; format: subcellular; how it was run: as §1
Proto-oncogene tyrosine-protein kinase Src, sequence (P12931 2-536 limits assumed): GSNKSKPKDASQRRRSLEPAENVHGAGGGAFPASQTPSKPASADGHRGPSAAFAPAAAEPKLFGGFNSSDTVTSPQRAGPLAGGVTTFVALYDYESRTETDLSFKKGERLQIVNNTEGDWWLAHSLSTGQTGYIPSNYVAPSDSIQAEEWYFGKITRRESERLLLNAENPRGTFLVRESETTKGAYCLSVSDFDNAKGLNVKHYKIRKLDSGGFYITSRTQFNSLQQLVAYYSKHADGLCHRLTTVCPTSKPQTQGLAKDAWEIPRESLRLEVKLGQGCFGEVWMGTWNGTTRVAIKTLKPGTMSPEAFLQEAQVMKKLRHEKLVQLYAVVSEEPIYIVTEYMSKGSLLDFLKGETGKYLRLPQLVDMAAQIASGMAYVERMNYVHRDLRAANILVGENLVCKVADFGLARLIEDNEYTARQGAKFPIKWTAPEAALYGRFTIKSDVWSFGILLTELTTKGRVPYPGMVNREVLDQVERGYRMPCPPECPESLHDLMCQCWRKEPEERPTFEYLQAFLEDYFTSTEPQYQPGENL

[4] = biological target: Serine/threonine-protein kinase MARK2 (Homo sapiens, UniProt Q7KZI7); assay: Binding affinity to MARK2 in SILAC-labeled human MDA-MB-231 cells lysate by mass spectrometry based kinAffinity assay; format: subcellular
How it was run: (§2)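 Chemical proteomics: MDA-MB-231 lysate bound to matrix of immobilized broad kinase inhibitors at several densities (BC50), then competed with increasing free compound (CC50); proteins quantified by mass spectrometry, Kd via Cheng-Prusoff. Two competition formats run in parallel to check equilibrium.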

[5] = biological target: Serine/threonine-protein kinase 3 (Homo sapiens, UniProt Q13188); assay: Binding affinity to MST2 in SILAC-labeled human MDA-MB-231 cells lysate by mass spectrometry based kinAffinity assay; format: subcellular; how it was run: as §1
Serine/threonine-protein kinase 3, sequence (Q13188 whole entry): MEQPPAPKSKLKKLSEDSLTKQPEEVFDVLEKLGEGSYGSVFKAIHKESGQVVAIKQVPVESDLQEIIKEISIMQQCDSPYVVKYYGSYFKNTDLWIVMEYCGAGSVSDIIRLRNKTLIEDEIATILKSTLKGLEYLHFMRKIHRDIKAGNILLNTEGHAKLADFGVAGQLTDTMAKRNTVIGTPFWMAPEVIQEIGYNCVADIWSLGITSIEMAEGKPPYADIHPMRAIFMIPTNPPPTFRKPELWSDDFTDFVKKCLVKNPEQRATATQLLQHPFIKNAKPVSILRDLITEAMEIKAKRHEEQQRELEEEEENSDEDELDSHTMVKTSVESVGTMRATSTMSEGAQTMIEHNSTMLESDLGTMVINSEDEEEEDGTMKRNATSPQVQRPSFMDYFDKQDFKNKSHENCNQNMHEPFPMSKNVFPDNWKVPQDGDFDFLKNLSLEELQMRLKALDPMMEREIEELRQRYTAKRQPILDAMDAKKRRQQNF

[6] = biological target: Receptor-interacting serine/threonine-protein kinase 2 (Homo sapiens, UniProt O43353); assay: Binding affinity to RIPK2 in SILAC-labeled human MDA-MB-231 cells lysate by mass spectrometry based kinAffinity assay; format: subcellular; how it was run: as §1
[7] = biological target: TGF-beta receptor type-2 (Homo sapiens, UniProt P37173); assay: Binding affinity to TGFBR2 in SILAC-labeled human MDA-MB-231 cells lysate by mass spectrometry based kinAffinity assay; format: subcellular; how it was run: as §1
TGF-beta receptor type-2, sequence (P37173 whole entry): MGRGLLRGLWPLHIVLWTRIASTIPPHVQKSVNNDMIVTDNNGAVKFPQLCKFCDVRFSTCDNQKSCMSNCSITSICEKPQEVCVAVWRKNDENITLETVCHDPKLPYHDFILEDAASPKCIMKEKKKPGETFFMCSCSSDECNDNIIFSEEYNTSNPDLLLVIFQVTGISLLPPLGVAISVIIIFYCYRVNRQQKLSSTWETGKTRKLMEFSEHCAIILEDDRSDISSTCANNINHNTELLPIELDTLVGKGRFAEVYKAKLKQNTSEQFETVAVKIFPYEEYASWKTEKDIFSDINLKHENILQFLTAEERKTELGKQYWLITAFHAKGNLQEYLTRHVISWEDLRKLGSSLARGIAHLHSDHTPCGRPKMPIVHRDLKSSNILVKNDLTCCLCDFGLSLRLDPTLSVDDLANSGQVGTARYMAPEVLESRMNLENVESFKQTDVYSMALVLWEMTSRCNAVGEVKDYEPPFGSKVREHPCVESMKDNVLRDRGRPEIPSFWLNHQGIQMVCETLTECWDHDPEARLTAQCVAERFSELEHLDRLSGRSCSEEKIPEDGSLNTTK

[8] = biological target: Serine/threonine-protein kinase 10 (Homo sapiens, UniProt O94804); assay: Binding affinity to LOK in SILAC-labeled human MDA-MB-231 cells lysate by mass spectrometry based kinAffinity assay; format: subcellular; how it was run: as §2
[9] = biological target: Mitogen-activated protein kinase kinase kinase 20 (Homo sapiens, UniProt Q9NYL2); assay: Binding affinity to ZAK in SILAC-labeled human MDA-MB-231 cells lysate by mass spectrometry based kinAffinity assay; format: subcellular; how it was run: as §1
Mitogen-activated protein kinase kinase kinase 20, sequence (Q9NYL2 whole entry): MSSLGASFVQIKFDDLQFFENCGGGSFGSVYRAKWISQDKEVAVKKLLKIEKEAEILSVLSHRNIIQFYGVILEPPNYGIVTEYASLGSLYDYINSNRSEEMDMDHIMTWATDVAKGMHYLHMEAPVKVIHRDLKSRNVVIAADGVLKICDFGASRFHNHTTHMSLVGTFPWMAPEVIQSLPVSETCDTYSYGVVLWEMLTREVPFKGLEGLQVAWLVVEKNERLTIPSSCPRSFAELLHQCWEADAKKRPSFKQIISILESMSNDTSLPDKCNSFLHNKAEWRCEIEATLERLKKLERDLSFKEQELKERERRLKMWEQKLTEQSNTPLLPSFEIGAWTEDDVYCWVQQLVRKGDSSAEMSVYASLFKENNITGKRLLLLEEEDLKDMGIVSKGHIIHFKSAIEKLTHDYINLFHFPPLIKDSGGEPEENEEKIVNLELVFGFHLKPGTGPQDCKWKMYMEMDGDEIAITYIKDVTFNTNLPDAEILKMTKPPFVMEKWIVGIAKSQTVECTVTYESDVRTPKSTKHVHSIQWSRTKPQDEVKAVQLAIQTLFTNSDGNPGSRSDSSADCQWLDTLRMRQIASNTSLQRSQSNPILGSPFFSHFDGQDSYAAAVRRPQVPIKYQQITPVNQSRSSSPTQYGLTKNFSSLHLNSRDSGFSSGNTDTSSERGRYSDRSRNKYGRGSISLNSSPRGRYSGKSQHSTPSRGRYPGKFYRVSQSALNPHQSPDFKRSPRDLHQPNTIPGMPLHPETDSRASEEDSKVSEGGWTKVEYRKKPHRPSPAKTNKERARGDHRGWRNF

[10] = biological target: 5'-AMP-activated protein kinase subunit beta-2 (Homo sapiens, UniProt O43741); assay: Binding affinity to PRKAB2 in SILAC-labeled human MDA-MB-231 cells lysate by mass spectrometry based kinAffinity assay; format: subcellular; how it was run: as §1
5'-AMP-activated protein kinase subunit beta-2, sequence (O43741 whole entry): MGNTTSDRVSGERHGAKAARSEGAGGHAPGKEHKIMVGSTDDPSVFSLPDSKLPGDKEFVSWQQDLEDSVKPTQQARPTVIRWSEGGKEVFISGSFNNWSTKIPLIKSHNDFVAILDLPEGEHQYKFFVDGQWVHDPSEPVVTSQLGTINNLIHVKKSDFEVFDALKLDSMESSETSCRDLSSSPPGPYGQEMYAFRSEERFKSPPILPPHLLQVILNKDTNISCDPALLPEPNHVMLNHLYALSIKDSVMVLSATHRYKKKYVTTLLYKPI

[11] = biological target: Mitogen-activated protein kinase kinase kinase kinase 5 (Homo sapiens, UniProt Q9Y4K4); assay: Binding affinity to MAP4K5 in SILAC-labeled human MDA-MB-231 cells lysate by mass spectrometry based kinAffinity assay; format: subcellular; how it was run: as §2
[12] = biological target: 5'-AMP-activated protein kinase subunit beta-1 (Homo sapiens, UniProt Q9Y478); assay: Binding affinity to PRKAB1 in SILAC-labeled human MDA-MB-231 cells lysate by mass spectrometry based kinAffinity assay; format: subcellular; how it was run: as §1
5'-AMP-activated protein kinase subunit beta-1, sequence (Q9Y478 whole entry): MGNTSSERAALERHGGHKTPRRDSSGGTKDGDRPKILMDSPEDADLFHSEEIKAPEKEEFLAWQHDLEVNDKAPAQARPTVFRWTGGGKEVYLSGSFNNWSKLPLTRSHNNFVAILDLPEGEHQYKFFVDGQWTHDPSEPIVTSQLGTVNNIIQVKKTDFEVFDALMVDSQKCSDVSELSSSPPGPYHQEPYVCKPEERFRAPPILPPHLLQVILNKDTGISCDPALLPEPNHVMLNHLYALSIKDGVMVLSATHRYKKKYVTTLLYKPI

[13] = biological target: Epidermal growth factor receptor (Homo sapiens, UniProt P00533); assay: Binding affinity to EGFR in SILAC-labeled human MDA-MB-231 cells lysate by mass spectrometry based kinAffinity assay; format: subcellular; how it was run: as §2
[14] = biological target: Mitogen-activated protein kinase kinase kinase kinase 3 (Homo sapiens, UniProt Q8IVH8); assay: Binding affinity to MAP4K3 in SILAC-labeled human MDA-MB-231 cells lysate by mass spectrometry based kinAffinity assay; format: subcellular; how it was run: as §2
[15] = biological target: Focal adhesion kinase 1 (Homo sapiens, UniProt Q05397); assay: Binding affinity to FAK in SILAC-labeled human MDA-MB-231 cells lysate by mass spectrometry based kinAffinity assay; format: subcellular; how it was run: as §2
[16] = biological target: Tyrosine-protein kinase Fyn (Homo sapiens, UniProt P06241); assay: Binding affinity to FYN in SILAC-labeled human MDA-MB-231 cells lysate by mass spectrometry based kinAffinity assay; format: subcellular; how it was run: as §2
Tyrosine-protein kinase Fyn, sequence (P06241 whole entry): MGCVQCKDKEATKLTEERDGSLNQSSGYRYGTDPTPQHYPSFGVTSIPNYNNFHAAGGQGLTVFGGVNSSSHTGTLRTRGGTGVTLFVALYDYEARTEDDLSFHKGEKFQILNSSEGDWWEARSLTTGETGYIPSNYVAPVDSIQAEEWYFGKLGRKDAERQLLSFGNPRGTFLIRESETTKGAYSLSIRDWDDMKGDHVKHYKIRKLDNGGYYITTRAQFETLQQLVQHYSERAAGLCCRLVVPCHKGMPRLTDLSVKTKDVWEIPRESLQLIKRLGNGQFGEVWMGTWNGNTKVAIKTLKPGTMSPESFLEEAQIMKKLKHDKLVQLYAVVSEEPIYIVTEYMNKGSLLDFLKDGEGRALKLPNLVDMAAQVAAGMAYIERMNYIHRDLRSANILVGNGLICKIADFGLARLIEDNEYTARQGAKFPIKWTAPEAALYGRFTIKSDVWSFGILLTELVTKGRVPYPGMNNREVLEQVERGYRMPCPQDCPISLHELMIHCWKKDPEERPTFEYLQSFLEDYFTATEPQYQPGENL

[17] = biological target: 5'-AMP-activated protein kinase subunit gamma-1 (Homo sapiens, UniProt P54619); assay: Binding affinity to PRKAG1 in SILAC-labeled human MDA-MB-231 cells lysate by mass spectrometry based kinAffinity assay; format: subcellular; how it was run: as §1
5'-AMP-activated protein kinase subunit gamma-1, sequence (P54619 whole entry): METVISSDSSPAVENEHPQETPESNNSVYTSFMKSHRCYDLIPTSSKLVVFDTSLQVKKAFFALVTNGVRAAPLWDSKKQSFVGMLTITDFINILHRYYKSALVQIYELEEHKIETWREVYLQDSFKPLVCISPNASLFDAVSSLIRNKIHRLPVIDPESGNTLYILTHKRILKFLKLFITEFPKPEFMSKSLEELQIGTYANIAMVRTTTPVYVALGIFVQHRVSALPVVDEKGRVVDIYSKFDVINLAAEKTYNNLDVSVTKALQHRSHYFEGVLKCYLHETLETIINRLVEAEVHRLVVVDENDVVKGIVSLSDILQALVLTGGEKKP

[18] = biological target: Non-receptor tyrosine-protein kinase TNK1 (Homo sapiens, UniProt Q13470); assay: Binding affinity to TNK1 in SILAC-labeled human MDA-MB-231 cells lysate by mass spectrometry based kinAffinity assay; format: subcellular; how it was run: as §1
Non-receptor tyrosine-protein kinase TNK1, sequence (Q13470 whole entry): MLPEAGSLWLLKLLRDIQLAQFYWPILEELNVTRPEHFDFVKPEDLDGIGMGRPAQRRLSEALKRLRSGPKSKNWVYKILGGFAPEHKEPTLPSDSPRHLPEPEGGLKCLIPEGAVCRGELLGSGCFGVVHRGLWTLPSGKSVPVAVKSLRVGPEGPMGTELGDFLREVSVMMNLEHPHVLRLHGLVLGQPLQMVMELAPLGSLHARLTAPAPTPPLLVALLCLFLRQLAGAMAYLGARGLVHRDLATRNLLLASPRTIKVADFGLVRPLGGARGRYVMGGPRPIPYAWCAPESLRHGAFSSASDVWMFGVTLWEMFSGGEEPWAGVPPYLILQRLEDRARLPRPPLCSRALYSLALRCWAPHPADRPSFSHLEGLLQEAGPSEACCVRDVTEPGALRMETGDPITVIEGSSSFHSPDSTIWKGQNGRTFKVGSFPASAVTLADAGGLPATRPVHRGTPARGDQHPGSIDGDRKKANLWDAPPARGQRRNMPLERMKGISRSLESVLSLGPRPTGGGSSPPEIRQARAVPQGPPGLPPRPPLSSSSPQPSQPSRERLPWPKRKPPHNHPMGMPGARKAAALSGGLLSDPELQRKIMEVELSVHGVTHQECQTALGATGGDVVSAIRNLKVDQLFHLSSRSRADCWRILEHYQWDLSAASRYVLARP

[19] = biological target: Aurora kinase B (Homo sapiens, UniProt Q96GD4); assay: Binding affinity to AURKB in SILAC-labeled human MDA-MB-231 cells lysate by mass spectrometry based kinAffinity assay; format: subcellular; how it was run: as §2
[20] = biological target: Serine/threonine-protein kinase SIK2 (Homo sapiens, UniProt Q9H0K1); assay: Binding affinity to QIK in SILAC-labeled human MDA-MB-231 cells lysate by mass spectrometry based kinAffinity assay; format: subcellular; how it was run: as §1
[21] = biological target: Aurora kinase A (Homo sapiens, UniProt O14965); assay: Binding affinity to AURKA in SILAC-labeled human MDA-MB-231 cells lysate by mass spectrometry based kinAffinity assay; format: subcellular; how it was run: as §2
[22] = Intrinsic clearance in human liver microsomes at 5 uM after 60 mins in presence of NADPH by LC-MS/MS analysis; format: ADME, Microsome; details: read-out: CLH
How it was run: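 Compound at 5 µM with 1 mg/mL human or mouse liver microsomes plus an NADPH-regenerating system, in 100 mM potassium phosphate at 37°C. Reactions were stopped with acetonitrile at sampling times. Percent remaining versus time 0 was measured by HPLC, in duplicate.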

[23] = AUC (0 to tz) in mouse at 1 to 2 mg/kg, iv by LC/MS/MS analysis; format: ADME, organism-based; details: in vivo
How it was run: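 Male ICR mice (27 ± 5 g, n = 3) dosed iv via tail vein at 2 or 1 mg/kg in 30% PEG400/5% ethanol in water. Jugular blood (0.3 mL, heparin) sampled at set times over 24 h or more; plasma separated, acetonitrile-precipitated, drug quantified by LC/MS/MS; parameters from noncompartmental-type software estimation.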

[24] = Apparent half-life of the terminal disposition phase in mouse at 3 mg/kg, iv by LC/MS/MS analysis; details: in vivo, read-out: t1/2 lambda z (converted)
[25] = Toxicity in mouse assessed as drug tolerability at 300 mg/kg, po; format: organism-based; details: in vivo
[26] = Stability in human plasma assessed as parent compound remaining; format: ADME, cell-free
[27] = Efflux ratio of apparent permeability from basolateral to apical side over apical to basolateral side in human Caco2 cells at 10 uM after 2 hrs by LC-MS/MS analysis; format: ADME, cell-based; details: Caco-2
How it was run: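 Caco-2 monolayers differentiated 3 weeks, integrity checked by Lucifer yellow transport. Compound at 10 µM for 2 h; apical transport buffer (glucose, 10 mM HEPES, HBSS, pH 6.5, 100 µM Lucifer yellow), basolateral buffer pH 7.4. Papp = (dQ/dt)/C0A; efflux ratio = Papp(B→A)/Papp(A→B).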

Serine/threonine-protein kinase ULK3, sequence (Q6PHR2 whole entry): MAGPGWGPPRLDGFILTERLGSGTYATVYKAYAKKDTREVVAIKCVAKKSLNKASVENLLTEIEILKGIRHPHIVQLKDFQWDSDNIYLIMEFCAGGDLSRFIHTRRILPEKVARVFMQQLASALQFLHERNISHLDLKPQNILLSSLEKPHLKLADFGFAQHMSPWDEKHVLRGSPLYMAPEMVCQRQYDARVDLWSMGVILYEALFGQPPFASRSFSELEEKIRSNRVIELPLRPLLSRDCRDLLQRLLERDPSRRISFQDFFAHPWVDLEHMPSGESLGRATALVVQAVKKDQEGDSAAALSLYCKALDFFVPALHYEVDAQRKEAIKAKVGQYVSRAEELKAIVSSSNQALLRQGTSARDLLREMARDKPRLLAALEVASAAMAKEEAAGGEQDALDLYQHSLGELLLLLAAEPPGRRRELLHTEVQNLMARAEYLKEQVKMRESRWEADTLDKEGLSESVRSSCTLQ

Compound	Kd(free) [1] [µM]	Kd(free) [2] [µM]	Kd(free) [3] [µM]	Kd(free) [4] [µM]	Kd(free) [5] [µM]	Kd(free) [6] [µM]	Kd(free) [7] [µM]	Kd(free) [8] [µM]	Kd(free) [9] [µM]	Kd(free) [10] [µM]	Kd(free) [11] [µM]	Kd(free) [12] [µM]	Kd(free) [13] [µM]	Kd(free) [14] [µM]	Kd(free) [15] [µM]	Kd(free) [16] [µM]	Kd(free) [17] [µM]	Kd(free) [18] [µM]	Kd(free) [19] [µM]	Kd(free) [20] [µM]	also measured
COc1cc2c(Oc3ccc(NS(=O)(=O)c4c(F)cccc4F)cc3F)ccnc2cc1OCCCN1CCN(C)CC1	> 2.513	0.786	0.096	7.086	5.223	0.017	7.385	3.039	3.21	1.907	0.008	2.279	0.016	1.367	2.212	0.038	1.871	0.014	0.034	3.545	Kd(free) [21]: 0.146 µM
COc1cc2c(Oc3ccc(NS(=O)(=O)c4cc(F)ccc4F)cc3F)ccnc2cc1OCCCN1CCCC(C)C1 (centres undefined)	–	–	–	–	–	–	–	–	–	–	–	–	–	–	–	–	–	–	–	–	microsomal CLint at 5 µM [22]: 18.3 µL/min/mg; AUC [23]: 669 ng·h/mL; half-life [24]: 8.5 h; Activity [25]: Non-Toxic; Stability [26]: 99.1%; efflux ratio at 2 h, 10 µM [27]: 6.6
COc1cc2c(Oc3ccc(NS(=O)(=O)c4cc(F)ccc4F)cc3F)ccnc2cc1OCCCN1CCN(C)CC1	> 2.514	0.616	0.254	4.455	> 6.454	0.043	1.86	3.78	1.18	0.969	0.024	1.257	0.122	2.08	4.445	0.064	0.825	0.024	> 0.069	4.518	microsomal CLint at 5 µM [22]: 60.5 µL/min/mg; AUC [23]: 1430 ng·h/mL; half-life [24]: 18.7 h; Activity [25]: Non-Toxic; Stability [26]: 96.3%; efflux ratio at 2 h, 10 µM [27]: 2.3; Kd(free) [21]: 0.847 µM
